Test results: ChEMBL document CHEMBL5608236, “A Photoactivatable Version of Ivabradine Enables Light-Induced Block of HCN Current In Vivo” (J Med Chem, 2024)
The source made the active and inactive calls. The calls are words filed in the database; no cut-off is given here.

Experiments:
[1] = Drug accumulation in human HEK-293T cells transfected with RFP-fused human HCN1 assessed as increase in fluorescent signal at 30 uM incubated for 15 mins by fluorescent microscopic analysis; type: ADME, cell-based; settings: 0.25 h
Outline: (§1)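 HEK293T cells incubated with 30 μM compound in buffer for 15 min, or perfused for 5 min. Intracellular autofluorescence (excitation 405 nm, emission 518 nm) imaged by fluorescence microscopy, with images taken during 10 min of washout.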

[2] = Drug accumulation in human HEK-293T cells transfected with RFP-fused human HCN1 assessed as increase in fluorescent signal at 30 uM measured for 25 mins by fluorescent microscopic analysis; type: ADME, cell-based; outline: as §1
HEK-293T = experiment: Cytotoxicity against human HEK-293T cells assessed as reduction in cell viability at 100 uM incubated upto 48 hrs by live/dead TM red staining based fluorescent microscopic analysis; type: toxicity
Outline: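 HEK293T cells in DMEM high-glucose with 10% FBS and 1% PenStrep, treated at 80-90% confluency with 100 μM compound added to growth medium; untreated and 0.5% DMSO controls, heat-killed (60 °C, 20 min) positive control. After 8, 16, 24 or 48 h, cells detached, stained with LIVE-DEAD NearIF in PBS, imaged at 640 nm excitation; dead cells counted in three random quadrants per triplicate.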

[3] = In vivo inhibition of HCN4 in Zebrafish larvae assessed as reduction in heart rate at 1 mM administered at 48 hpf along with 0.5 mW/mm2 of UV light irradiation exposure at 365 nm measured upto 60 mins (reference value: 84 +/- 1 %); type: functional, Danio rerio
[4] = In vivo inhibition of HCN4 in Zebrafish larvae assessed as reduction in heart rate at 1 mM administered at 48 hpf along with 2 mW/mm2 of blue light irradiation exposure at 436 nm measured upto 60 mins (reference value: 80 +/- 1 %); type: functional, Danio rerio
[5] = Solubility of compound in HEPES buffer at pH 7.4 by UV-Visible spectra analysis; type: physicochemical
[6] = Fluorescence property of compound in HEPES buffer at pH 7.4 assessed as quantum yield at 1.5 mM under irradiation with 365 nm light by UV-Visible spectra analysis; type: physicochemical; settings: pH 7.4, 1500 µM
[7] = Fluorescence property of compound in HEPES buffer at pH 7.4 assessed as quantum yield at 1.5 mM under irradiation with 395 nm light by UV-Visible spectra analysis; type: physicochemical; settings: pH 7.4, 1500 µM
[8] = Fluorescence property of compound in HEPES buffer at pH 7.4 assessed as quantum yield at 1.5 mM under irradiation with 440 nm light by UV-Visible spectra analysis; type: physicochemical; settings: pH 7.4, 1500 µM
[9] = target: T1, Potassium/sodium hyperpolarization-activated cyclic nucleotide-gated channel 1 (Homo sapiens) (UniProt O60741); experiment: Inhibition of RFP-fused human HCN1 transfected in HEK-293T cells at 100 uM at holding potential of -110 mV under dark condition by whole cell patch clamp electrophysiology; type: cell-based
T1 sequence (whole entry): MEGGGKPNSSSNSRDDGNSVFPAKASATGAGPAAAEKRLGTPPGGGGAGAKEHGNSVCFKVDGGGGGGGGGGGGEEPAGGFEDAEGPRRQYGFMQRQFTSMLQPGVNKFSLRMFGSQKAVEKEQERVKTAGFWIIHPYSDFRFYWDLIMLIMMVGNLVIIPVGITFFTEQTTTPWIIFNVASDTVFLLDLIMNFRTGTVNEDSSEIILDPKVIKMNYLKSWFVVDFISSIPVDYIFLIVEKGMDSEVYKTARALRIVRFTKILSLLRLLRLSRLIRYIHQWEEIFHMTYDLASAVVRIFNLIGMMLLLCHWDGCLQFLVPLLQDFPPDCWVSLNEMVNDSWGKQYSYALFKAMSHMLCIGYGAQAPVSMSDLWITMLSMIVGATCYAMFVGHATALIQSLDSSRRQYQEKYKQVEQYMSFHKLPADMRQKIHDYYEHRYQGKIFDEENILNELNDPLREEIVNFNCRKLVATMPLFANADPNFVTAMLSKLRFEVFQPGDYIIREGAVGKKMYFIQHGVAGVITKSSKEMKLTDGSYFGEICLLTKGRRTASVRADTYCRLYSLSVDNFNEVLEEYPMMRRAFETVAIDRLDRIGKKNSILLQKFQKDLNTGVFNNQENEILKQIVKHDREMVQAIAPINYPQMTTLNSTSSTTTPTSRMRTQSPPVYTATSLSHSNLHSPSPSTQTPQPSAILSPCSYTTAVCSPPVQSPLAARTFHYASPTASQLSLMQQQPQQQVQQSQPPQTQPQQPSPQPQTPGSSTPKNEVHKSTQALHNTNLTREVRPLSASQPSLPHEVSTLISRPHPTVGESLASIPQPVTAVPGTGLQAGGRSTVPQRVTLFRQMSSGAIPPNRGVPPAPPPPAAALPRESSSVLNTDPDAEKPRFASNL
Outline: (§2)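 RFP-hHCN1 transiently expressed in HEK293T; whole-cell patch clamp at room temperature, 5 kHz sampling, 1 kHz filter. Steps to -110 mV (1.8 s) and +5 mV (0.5 s) every 5.5 s from -20 mV holding. Compound added to extracellular solution by perfusion, either in the dark, pre-illuminated (395 nm 0.5 mW/mm2, or 440 nm 1 mW/mm2 for 1 min) or illuminated during perfusion. Fractional block = current reduction/control current; mean ± SEM.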

[10] = target: T1, Potassium/sodium hyperpolarization-activated cyclic nucleotide-gated channel 1 (Homo sapiens); experiment: Inhibition of RFP-fused human HCN1 transfected in HEK-293T cells at 100 uM at holding potential of -110 mV under UV light exposure by whole cell patch clamp electrophysiology; type: cell-based; outline: as §2
Neuron [11] = experiment: Inhibition of HCN in mouse brain neuron assessed as reduction of hyperpolarization-activated current (Ih) at 100 uM at holding potential of -70 to -120 mV with UV light irradiation at 365 nm by whole cell patch clamp electrophysiology; type: tissue-based
Outline: (§3)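 Dendritic whole-cell recordings on L5 neurons of medial prefrontal cortex in acute slices from male mice (2-3 months), aCSF at 32-34 °C with D-APV, DNQX, CGP and gabazine. Ih evoked by steps to -120 mV (1.8 s) then +5 mV (0.15 s) from -70 mV holding. Compound bath-perfused at 30 or 100 μM with 365 nm illumination of the slice (23.5 mW); steady-state current compared before and at full effect; paired t-test.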

[12] = target: T1, Potassium/sodium hyperpolarization-activated cyclic nucleotide-gated channel 1 (Homo sapiens); experiment: Inhibition of RFP-fused human HCN1 transfected in HEK-293T cells at 30 uM at holding potential of -110 mV pre-exposed with 0.5 mW/mm2 of UV light irradiation at 395 nm by whole cell patch clamp electrophysiology; type: cell-based; outline: as §2
[13] = target: T1, Potassium/sodium hyperpolarization-activated cyclic nucleotide-gated channel 1 (Homo sapiens); experiment: Inhibition of RFP-fused human HCN1 transfected in HEK-293T cells at 30 uM at holding potential of -110 mV with 0.5 mW/mm2 of UV light irradiation exposure at 395 nm by whole cell patch clamp electrophysiology; type: cell-based; outline: as §2
[14] = target: T1, Potassium/sodium hyperpolarization-activated cyclic nucleotide-gated channel 1 (Homo sapiens); experiment: Inhibition of RFP-fused human HCN1 transfected in HEK-293T cells at 30 uM at holding potential of -110 mV pre-exposed with 0.5 mW/mm2 of UV light irradiation at 395 nm by whole cell patch clamp electrophysiology relative to IVA; type: cell-based; outline: as §2
[15] = target: T1, Potassium/sodium hyperpolarization-activated cyclic nucleotide-gated channel 1 (Homo sapiens); experiment: Inhibition of RFP-fused human HCN1 transfected in HEK-293T cells at 30 uM at holding potential of -110 mV with 0.5 mW/mm2 of UV light irradiation exposure at 395 nm by whole cell patch clamp electrophysiology relative to IVA; type: cell-based; outline: as §2
[16] = target: T1, Potassium/sodium hyperpolarization-activated cyclic nucleotide-gated channel 1 (Homo sapiens); experiment: Inhibition of RFP-fused human HCN1 transfected in HEK-293T cells at 30 uM at holding potential of -110 mV with 1 mW/mm2 of blue light irradiation exposure at 440 nm by whole cell patch clamp electrophysiology relative to IVA; type: cell-based; outline: as §2
[17] = target: T1, Potassium/sodium hyperpolarization-activated cyclic nucleotide-gated channel 1 (Homo sapiens); experiment: Inhibition of RFP-fused human HCN1 transfected in HEK-293T cells at 100 uM at holding potential of -110 mV pre-exposed with 1 mW/mm2 of blue light irradiation at 440 nm by whole cell patch clamp electrophysiology relative to IVA; type: cell-based; outline: as §2
[18] = target: T1, Potassium/sodium hyperpolarization-activated cyclic nucleotide-gated channel 1 (Homo sapiens); experiment: Inhibition of RFP-fused human HCN1 transfected in HEK-293T cells at 100 uM at holding potential of -110 mV with 1 mW/mm2 of blue light irradiation exposure at 440 nm by whole cell patch clamp electrophysiology relative to IVA; type: cell-based; outline: as §2
Neuron [19] = experiment: Inhibition of HCN in mouse brain neuron assessed as reduction of hyperpolarization-activated current (Ih) at 30 to 100 uM at holding potential of -70 to -120 mV with UV light irradiation at 365 nm by whole cell patch clamp electrophysiology; type: tissue-based; settings: dose 30-100 µM; outline: as §3
Neuron [20] = experiment: Inhibition of HCN in mouse brain neuron assessed as reduction of hyperpolarization-activated current (Ih) at 30 uM at holding potential of -70 to -120 mV with UV light irradiation at 365 nm by whole cell patch clamp electrophysiology; type: tissue-based; outline: as §3
[21] = Stability in human plasma at 40 mM incubated upto 24 hrs by UV-HPLC analysis; type: ADME, cell-free; settings: 1000 µM, in the assay text read “1 mM” for “40 mM”
Outline: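 A 40 mM stock was added to human plasma (10 into 390 parts) and incubated at 37 °C for 24 h, in duplicate. At time points, aliquots were quenched in 3 volumes of cold acetonitrile, centrifuged at 4 °C for 10 min, filtered and analysed by HPLC-UV (C18, TFA water/acetonitrile gradient, detection at 280 nm).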

| SMILES | solubility [5] [µM] | Activity [6] | Activity [7] | Activity [8] | inhibition [9] | Activity (HEK-293T) | inhibition (INH) [3] [%] | inhibition (INH) [4] [%] | also measured |
| --- | --- | --- | --- | --- | --- | --- | --- | --- | --- |
| COc1cc2c(cc1OC)CC(=O)N(CCC[N+](C)(Cc1ccc3ccc(O)c(Br)c3n1)C[C@H]1Cc3cc(OC)c(OC)cc31)CC2.CS(=O)(=O)[O-] (stereo not given in full) | 550 | 0.091 | 0.041 | 0.051 | – | Non-Toxic | 51 | 49 | Drug uptake [1]: Active; Drug uptake [2]: Active |
| COc1cc2c(cc1OC)CC(=O)N(CCCN(C)C[C@H]1Cc3cc(OC)c(OC)cc31)CC2 | – | – | – | – | – | – | – | – | inhibition (Neuron [20]): Active |
| COc1cc2c(cc1OC)CC(=O)N(CCC[N+](C)(Cc1ccc3ccc(O)c(Br)c3n1)C[C@H]1Cc3cc(OC)c(OC)cc31)CC2.[OH-] (stereo not given in full) | 430 | 0.073 | 0.034 | 0.062 | – | – | 49 | 51 | Stability [21]: Stable |

Further lines, with some results ahead:

| solubility [5] [µM] | Activity [6] | Activity [7] | Activity [8] | inhibition [9] | SMILES | Activity (HEK-293T) | inhibition (INH) [3] [%] | inhibition (INH) [4] [%] | also measured |
| --- | --- | --- | --- | --- | --- | --- | --- | --- | --- |
| – | – | – | – | inactive | OCc1ccc2ccc(O)c(Br)c2n1 | Non-Toxic | – | – | inhibition [10]: inactive; inhibition (Neuron [11]): inactive |
| – | – | – | – | inactive | COc1cc2c(cc1OC)CC(=O)N(CCC[N+](C)(Cc1ccc3ccc(O)c(Br)c3n1)C[C@H]1Cc3cc(OC)c(OC)cc31)CC2 (stereo not given in full) | – | – | – | inhibition [12]: Active; inhibition [13]: Active; inhibition [14]: 95%; inhibition [15]: 85%; inhibition [16]: 65%; inhibition [17]: 85%; inhibition [18]: 85%; inhibition (Neuron [19]): Active |
